Screening results as filed in PubChem BioAssay.
Hits are enriched below; roughly 11% of the tested compounds scored in any of these assays.
S1P1 ag pot: activates or potentiates agonism at human S1P1 receptor; P21453; S1P1 CRE-bla cells, forskolin, beta-lactamase FRET, potentiator mode; S1P1 agonist co-added at EC20, 2 nM; 100% = saturating reference agonist, 0% = basal; activation, % at 9.5 µM; actives 0.57% (n = 56,000);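 active = activation above a cutoff set at the mean activation of all tested compounds plus 3 SD, cut at about 54% in these data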;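 also: forskolin at 4 µM as EC80 and the EC20 agonist is SEW2871; 100% = SEW2871 at its EC100 plus forskolin at EC80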
M1 antagonist: M1 muscarinic receptor (rat) antagonism | B-score at 10 µM | actives 3.4% (n = 64,000) | CHO-M1 cells, Fluo-4 calcium, ACh EC80 antagonist mode; hits give low values | AID 628;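 active = calcium fluorescence response, raw or row-and-column corrected B-score, differing from the plate sample mean either way at a set confidence level, mostly lower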
S1P3 ag: activates the human S1P3 receptor. Q99500. S1P3 NFAT-BLA reporter cells, agonism, FRET ratio; relative to 1 µM S1P, basal subtracted. activation, % at 4.5 µM. actives 0.1% (n = 60,000);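 active = activation above the screen-wide mean plus 3 SD, cut at about 4.5% in these data, passing the limit was not always enough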
Target sequence (Q99500 whole entry, looked up): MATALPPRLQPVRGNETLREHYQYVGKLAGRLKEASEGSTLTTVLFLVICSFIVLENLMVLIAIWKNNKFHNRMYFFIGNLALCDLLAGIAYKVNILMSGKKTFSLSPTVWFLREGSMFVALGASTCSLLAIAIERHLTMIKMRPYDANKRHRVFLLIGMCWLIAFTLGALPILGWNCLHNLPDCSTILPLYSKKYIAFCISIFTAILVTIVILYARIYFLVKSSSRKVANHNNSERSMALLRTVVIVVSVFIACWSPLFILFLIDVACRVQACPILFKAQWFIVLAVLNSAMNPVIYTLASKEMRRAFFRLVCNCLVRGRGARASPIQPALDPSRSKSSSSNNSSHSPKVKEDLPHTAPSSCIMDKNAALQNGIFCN
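Benchmarks: high control 1 µM S1P / System: stable CHO line with human S1P3, Gα16, NFAT-BLA reporter / Dosing: single compound concentration, 4.5 µM final / Timing: 4 h compound at 37 °C, 2 h substrate at RT / Measured by: FRET β-lactamase substrate fluorescence, excitation 405 nm, 460/535 nm emission ratio, background-subtracted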
D1 allo mod: allosteric modulators of human D1 dopamine receptor. P21728. HEK293 D1, CRE-luciferase, dopamine EC30 potentiation; actives deviate in either direction. B-score at 10 µM. actives 5.9% (n = 58,000). AID 641;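 active = luminescence count or its row- and column-corrected plate score outside the 99.7% band of the plate's sample wells, on either side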
M1 ag: activates the M1 muscarinic receptor. CHO-M1 cells, Fluo-4 calcium fluorescence, agonist mode; hits give high values. B-score at 10 µM. actives 3% (n = 64,000). AID 626;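 active = fluorescence rise, raw or as B-score row- and column-corrected plate score, outside the 99.7% band of its plate's samples, either direction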
M1 antag confirm: M1 muscarinic receptor (rat) antagonism, confirmed; CHO-M1 cells, Fluo-4 calcium, ACh EC80 antagonism; hits give low values; calcium response (max-min fluorescence) at 10 µM; actives 43% (n = 1,700); AID 677; shares compounds with M1 antagonist;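 active = calcium response below the same-plate mean of wells given acetylcholine alone at its 80%-effect dose, minus 3 SD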;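 also: raw fluorescence intensity difference in arbitrary instrument units and not normalized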
mGluR4 antag: selectivity test for M1 antagonists: human mGluR4 receptor; CHO-mGluR4 calcium flux, Fluo-4 fluorescence, glutamate EC80; hits give low values; shares compounds with M1 antagonist; actives 0.9% (n = 1,700); fluorescence response (max-min) at 10 µM; AID 678;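 active = fluorescence response below the plate's average for near-maximal glutamate wells, less 3 SD of those wells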;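 also: raw unnormalized fluorescence span taken in the window right after glutamate addition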
* marks the source's active call; other numbers are inactive results; x = no result given.

SMILES	S1P1 ag pot	M1 antagonist	S1P3 ag	D1 allo mod	M1 ag	M1 antag confirm	mGluR4 antag
CCOc1ccccc1NC(=O)c1cc(CC(C)C)oc1C	x	-2.41*	-0.3	-0.535	-0.291	650	241
CN(C(=O)CSc1nc(-c2ccc(F)cc2)cs1)C1CCS(=O)(=O)C1 (stereo not given)	15.8	-3.07*	-0.9	1.22	-0.172	407	210
CCOC(=O)C1=C(O)CCn2c1nc1ccccc12	2.5	-2.32*	-0.5	0.95	0.0861	640	233
CCOC(=O)c1ccc(NC(=O)NCCN2CCCCC2)cc1	-13.3	-3.41*	-0.6	0.0713	-0.0674	512	216
O=C(c1ccc(Cl)c(F)c1F)N1CCCC1	-16.5	1.65	-0.6	0.69	-0.992	x	x
CCC(CC)C(=O)Nc1ccccc1NC(C)=O	-16.9	-0.231	-0.3	0.434	0.087	x	x
Cn1c(N2CCN(C(=O)NCc3ccccc3)CC2)nc2ccccc21	3.2	-0.441	0.3	-0.689	0.94	x	x
Cn1c(=O)cc(SCC(=O)N2CCN(Cc3ccc4c(c3)OCO4)CC2)c2ccccc21	1.1	-2.09*	0.6	0.219	0.463	474*	195
O=C(CSc1nnc2ccccn12)NC(=O)NC1CCCC1	-13.3	0.27	-0.3	0.482	0.137	x	x
CCOC(=O)C1=C(CSc2n[nH]c(N)n2)NC(=O)NC1C (stereo not given)	0.0	-0.252	-1.9	-1.04	0.0119	x	x
CCN1CCN(c2ccc(NC(=O)c3ccc4c(c3)OCO4)cc2)CC1	13.9	-3.02*	0.4	x	0.0677	398*	267
Cc1cc(C(F)(F)F)nc(Nc2nc(C)c3ccccc3n2)n1	-11.2	-0.00398	-0.6	-0.33	0.365	x	x
COc1ccc(-c2ccc(OC)cc2C(=O)O)cc1	-7.0	0.619	-1.1	-0.928	-0.578	x	x
Cc1cc(C)c2cc(CN(CC3CCCO3)C(=O)NC3CCCCC3)c(=O)[nH]c2c1 (stereo not given)	-17.7	-3.38*	-0.9	2.26	0.0378	469	247
Oc1c(C(c2ccco2)N2CCN(C(c3ccccc3)c3ccccc3)CC2)sc2ncnn12 (stereo not given)	57.0	-3.44*	-2.2	-0.0123	-0.408	512*	267
NC(=O)C1(N2CCCCC2)CCN(C(=O)NC2CCCCC2)CC1	-3.6	0.0111	-0.7	-0.328	0.551	x	x
Cc1cc(C(=O)CSc2nnc(-c3ccccc3)n2C)c(C)n1C	3.3	0.547	-1.2	x	0.416	x	x
CCn1c(=O)cc(SCC(=O)NCCN2CCN(Cc3ccccc3)CC2)c2ccccc21	6.7	-3.55*	-1.1	0.853	1.31	499	224
COc1ccc(-n2c(=S)[nH]c3cc(C(=O)NCc4ccco4)ccc3c2=O)cc1OC	38.6	-0.378	-0.3	-0.167	1.4	x	x
CC1(C)CC2CC(C)(CN2c2ncnc3ccccc23)C1 (stereo not given)	29.5	-2.16*	-0.9	0.739	-0.38	516	251
CC(C)(C)N=C1NC(=NC(C)(C)C)c2ccccc21	3.4	-6.18*	2.7	-5.33*	-0.308	417	233
CN(C)CCCOC(=O)Cc1ccc(Cl)cc1	-6.3	-2.28*	-0.8	-0.187	0.0461	463	198
CCn1c(=O)cc(SCC(=O)N2CCCCC2)c2ccccc21	x	-0.27	x	x	0.376	x	x
CC(C)CCNC(=O)C(C)N(Cc1ccc(F)cc1)C(=O)c1ccc(CN2CCCCC2)o1 (stereo not given)	10.9	-3.25*	14.1	0.00274	-0.143	595	219
CN1CCN(C(=O)c2cc3nc(-c4ccc(F)cc4)cc(C(F)(F)F)n3n2)CC1	-21.6	0.0203	-0.5	-0.339	-0.791	x	x
SMILES	S1P1 ag pot	M1 antagonist	S1P3 ag	D1 allo mod	M1 ag	M1 antag confirm	mGluR4 antag
Cc1ccc(NC(=O)CSc2nnc(-c3ccncc3)n2N)cc1C	x	0.734	x	0.886	0.855	x	x
CCN1CCN(C(c2cccs2)C(C)NC(=O)c2cccnc2)CC1 (stereo not given)	1.0	-1.36*	-0.4	-4.38*	-0.0855	578*	239
O=C(NC1CC2CCCC(C1)N2Cc1ccco1)NC12CC3CC(CC(C3)C1)C2 (stereo not given)	-64.6	-0.206	-0.4	2.12	-0.558	x	x
Cn1c(=O)cc(SCC(=O)N2CCN(C3CCCCC3)CC2)c2ccccc21	-9.1	-2.82*	-1.1	-0.519	1.21	249*	222
COc1ccc(C(=O)Cn2nnc(-c3ccccc3NC(=O)c3ccco3)n2)cc1	-2.3	0.593	-1.0	0	-0.00244	x	x
Cc1ccc(-c2nnn(CC(=O)N3CCN(c4ccccc4)CC3)n2)o1	3.5	-4.16*	-1.0	0.357	-0.2	641	237
O=C(CSc1c[nH]c2ccccc12)N1CCOCC1	x	1.03	x	x	1.55	x	x
COC(=O)C(C(=O)N1CCN(C)CC1)C1CCCCCC1 (stereo not given)	1.7	-3.27*	0.0	0.656	-0.411	527	228
Cc1cc(=O)oc(C)c1C(=O)N[C@@H]1CCCCNC1=O	1.6	0.742	-4.6	0.323	-0.847	x	x
Cc1ccc(N(CC(=O)Nc2ccc3c(c2)OCCO3)S(=O)(=O)c2c(C)noc2C)cc1	6.6	-3.02*	0.2	-1.31	1.34	529	219
CN(CC(=O)N1CCCc2c1c(=O)oc1ccc(O)cc21)Cc1ccccc1	-7.7	-6.46*	0.5	-1.18	0.74	467*	212
Cc1cc(C)n(-c2nnc(C)n2/N=C/c2cc(Br)ccc2OCc2ccccc2)n1	25.4	-2.12	-1.6	-0.654	0.662	x	x
Cc1cc(C(=O)OCC(=O)N(C)C2CCS(=O)(=O)C2)c(C)n1-c1ccccc1 (stereo not given)	0.8	-2.7*	-0.4	-0.625	0.118	544	227
CCCN(CCC)c1nc2ccccc2nc1C(C#N)C(=O)OC(C)COC (stereo not given)	-14.4	0.879	-0.5	x	1.06	x	x
C=CCn1c(SCC(=O)OC)nc2sc3c(c2c1=O)CCN(C)C3	-1.2	-5.26*	-2.0	x	0.0305	198*	212
N#CC1=C(N)N(c2ccc(Br)cc2)C2=C(C(=O)CCC2)C1c1cccnc1 (stereo not given)	-2.2	x	-0.4	0.0422	x	x	x
CCCCOc1cccc(C(=O)Nc2ccc(N3CCN(CC)CC3)cc2)c1	-33.7	-16.4*	-1.0	-3.55*	0.116	36.1*	254
CCCOc1ccc2oc(=O)c3c(c2c1)CCCN3C(=O)CN1CCCC(C(=O)OCC)C1 (stereo not given)	-31.7	-4.88*	-0.2	1.37	0.645	440*	255
